Shown are actives, neighbours in structure and some others; about 4% of the full set was active somewhere.
Cardio protect = modulators protecting cardiomyocytes from myocardial damage; hit rate 0.63% among 360,000; H9c2 cardiomyocytes, H2O2 injury protection, ATPLite, 2 h; protection from H2O2 cell death, % at 20 µM;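 active = compounds giving at least 50% protection of heart cells from peroxide-induced death in the single-dose screen, raw or plate-pattern-corrected value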
GRIN3A LBD mod = modulates the human NR3A ligand-binding domain; NR3A LBD differential scanning fluorimetry, Tm shift; 0% = protein alone, 100% = glycine-bound protein; hit rate 2.5% among 340,000; AID 1259313; Tm shift relative to glycine control, % at 25 µM;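 active = melting temperature shift of at least 10% of the positive control shift, at one fixed dose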
iPSC survival up = increases survival of single human iPS cells | hit rate 0.044% among 360,000 | survival enhancement, % at 20 µM | hiPSC single-cell survival, ATPlite luminescence; 100% = ROCK inhibitor wells, 0% = DMSO; in the data active = survival enhancement above about 18%;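 note: cells exposed to compounds for 16 hours before the ATP read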
Arrestin-AP2 inh = blocks beta-arrestin peptide binding to AP2 adaptin. AID 504490. inhibition, % at 10 µM. hit rate 0.31% among 340,000. FITC-arrestin peptide / GST-AP2 beads, flow cytometry; AP2 beta2 appendage carries R879A mutation;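 active = inhibition above a set limit, near 3 SD of compounds lacking own fluorescence, cut at about 54% in these data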
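test system = AP2 appendage R879A on GSH beads | buffer or medium = PBS plus Tween 20 (0.05%) and BSA (0.1%) | incubation = 12 min plus 1 h, RT | detection = bead flow cytometry, FITC channel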
SENP1 FRET inh = inhibitors of human SENP1 SUMO protease catalytic domain; Q9P0U3; recombinant SENP1 catalytic domain, CyPet-SUMO1-YPet FRET cleavage; inhibition, % at 10 µM; hit rate 0.21% among 360,000; AID 624204;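 active = inhibition at least 30% at 10 µM, raw YFP signal under a set limit, fluorescence ratio 0.5 to 1.5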
Target sequence (Q9P0U3 419-644 limits assumed): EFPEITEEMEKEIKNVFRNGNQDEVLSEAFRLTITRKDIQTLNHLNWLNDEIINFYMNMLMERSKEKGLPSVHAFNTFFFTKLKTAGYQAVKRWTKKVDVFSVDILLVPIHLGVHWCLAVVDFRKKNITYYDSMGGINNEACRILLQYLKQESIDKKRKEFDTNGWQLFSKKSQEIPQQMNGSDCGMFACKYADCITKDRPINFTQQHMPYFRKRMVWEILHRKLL
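material = recombinant human SENP1 catalytic domain, His6-tagged | quantity = 20 pM enzyme | reagent = 25 nM SUMO1 FRET substrate | compound dosing = 10 µM single point, 0.5% DMSO | timing = 50 min enzyme reaction, room temperature, light-protected | detection = FRET, CFP and YFP emission | control set = no-enzyme low, enzyme-DMSO high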
FAS-TE inh = blocks the thioesterase domain of human fatty acid synthase | P49327 | recombinant FAS-TE, OMFH fluorogenic substrate, fluorescence endpoint | inhibition, % at 15 µM | hit rate 0.67% among 360,000 | AID 602261;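 active = compounds whose normalised, plate-corrected inhibition of enzyme fluorescence in the single-dose primary screen is 50% or more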
Each line names hits and unclear results; the compound was inactive in the other large screens.

O=C(NNc1ccc([N+](=O)[O-])cc1)C1C2CCCCC21 (stereo not drawn)	none
O=C(O)c1nn(CCOc2ccccc2F)c(=O)c2ccccc12	Cardio protect 53.7
O=C1NC[C@@H](CCCCN2CCN(CCC3CCCCC3)C(=O)C2=O)N(CC2CCCCC2)C1=O	none (no result: Cardio protect, GRIN3A LBD mod, Arrestin-AP2 inh)
CCOC(=O)[C@@H]1[C@H]2COc3ccc(Br)cc3[C@@H]2N2C(=O)N(c3ccc(Br)cc3)C(=O)[C@]12C	FAS-TE inh 72.3
CCC(=O)c1ccc(N2CCN(C(=O)COc3ccccc3F)CC2)c(F)c1	none
COC(=O)c1ccccc1COc1cccn2c(N(C)Cc3cccs3)c(C)nc12	none (no result: GRIN3A LBD mod, Arrestin-AP2 inh)
CCc1nc2ccc(C(=O)NCc3ccccc3OC)cn2c1N(CC)Cc1cccc(Br)c1	none (no result: GRIN3A LBD mod, Arrestin-AP2 inh)
S=C(NCCC(c1ccccc1)c1ccccc1)Nc1cccc(Cl)c1	GRIN3A LBD mod 15.8
O=C(NC(c1ccc(-c2ccccc2)cc1)c1cnccn1)C1CCN(CCCOc2ccccc2)CC1 (stereo not drawn)	none (no result: GRIN3A LBD mod, Arrestin-AP2 inh)
O=C(CNC(c1ccccc1)c1ccccc1)Nc1ccccc1-c1ccccc1	GRIN3A LBD mod 17
Cc1cc(NC(=O)c2cccs2)cc(-c2nc3ncccc3o2)c1O	Cardio protect 58
Oc1ccc(-c2nc3ccccc3s2)cc1	GRIN3A LBD mod 14.9
CC(NC(=O)COC(=O)c1ccc2c(c1)S(=O)(=O)N=C1CCCCCN12)C12CC3CC(CC(C3)C1)C2 (stereo not drawn)	GRIN3A LBD mod 18
CC1CCCN(S(=O)(=O)c2ccc(NC(=O)Cn3nnc(-c4ccccc4F)n3)cc2)C1 (stereo not drawn)	GRIN3A LBD mod 11.6
CN(C)Cc1c(C(=O)N/N=C/c2ccc(-c3ccccc3)cc2)nnn1-c1nonc1N	none
COc1ccc(OC)c(-c2csc(NC(=O)COC(=O)c3ccc(NC(=O)CC#N)cc3)n2)c1	GRIN3A LBD mod 13
Nc1nc(SCC(=O)Nc2ccc(C(F)(F)F)cc2)[nH]c(=O)c1NC(=O)c1ccc(F)c(F)c1	GRIN3A LBD mod 28
CCN1CCc2c(sc(NC(=S)NC(=O)c3ccccc3)c2C#N)C1	none
COc1ccc(/C=N/NC(=S)Nc2ccccc2)cc1COc1ccc(F)cc1	none
CCSC1=C(C#N)C2(CCCCC2)C2=C(CC(C)(C)CC2=O)N1	none
CCCc1cc(=O)[nH]c(SCC(=O)c2c(C)[nH]c3ccccc23)n1	none
CCCS(=O)(=O)NC(=O)C1(C)CCN(C(=O)c2ccc(C(=O)OC)cc2)C1 (stereo not drawn)	none (no result: GRIN3A LBD mod, Arrestin-AP2 inh)
COc1ccc(C(C)(O)c2nc(-c3cccc(O)c3)cs2)cc1 (stereo not drawn)	none (no result: GRIN3A LBD mod, Arrestin-AP2 inh)
CSc1ccc(NC(=O)Nc2ccccc2C(N)=O)cc1	GRIN3A LBD mod 10
Cc1cc(C)cc(N(CCC#N)C(=O)COC(=O)CN2C(=O)NC(C)(C)C2=O)c1	none
COc1cccc(/C=C2/CCC(CN(C)C)C2=O)c1 (stereo not drawn)	none
NC(=O)N/N=C/c1ccc(-c2ccc([N+](=O)[O-])cc2)o1	none
CCc1nc2ccc(C(=O)Nc3ccc4c(c3)OCC(=O)N4)cn2c1N(CC)Cc1cccc(Br)c1	none (no result: GRIN3A LBD mod, Arrestin-AP2 inh)
c1ccc(CCNc2cc(-c3ccc4ccccc4c3)nc3ccnn23)nc1	none (no result: GRIN3A LBD mod, Arrestin-AP2 inh)
CC(C)NC(=S)N=Nc1c(O)[nH]c2ccc([N+](=O)[O-])cc12	GRIN3A LBD mod 18
COc1ccccc1NC(=O)c1ccc(NC(=O)c2cc3c(s2)CCC3)cc1	GRIN3A LBD mod 30.4
Cn1c(CC(=O)NC(C)(C)CO)c(Sc2ccccc2)c2ccccc21	none
Cn1cc(C(=O)N/N=C/c2c(O)ccc3ccccc23)ccc1=O	Cardio protect 71.2
O=C(NC1CCCCC1)C(c1ccc2ncccc2c1)N(Cc1ccco1)C(=O)c1ccc2c(c1)OCCO2 (stereo not drawn)	Cardio protect 56
O=C(NCc1cccnc1)c1cc(-c2ccccc2)on1	GRIN3A LBD mod 10.5
CC(=O)Oc1c(Cl)cc(Cl)cc1/C=C/c1ccc2ccccc2n1	none
Fc1cccc(Cc2c(-c3ccc(Cl)cc3)nc3c(Cl)cc(C(F)(F)F)cn23)c1	none (no result: GRIN3A LBD mod, Arrestin-AP2 inh)
COc1cccc2c1C1COC3C4CC(C(=O)O)C(C(C2)N13)N4C (stereo not drawn)	GRIN3A LBD mod 14
Cn1nccc1NC(=O)Nc1cccc(Cl)c1	none
O=C(O)c1ccccc1NC(c1ccccc1)c1ccc2cccnc2c1O (stereo not drawn)	Cardio protect 58.9
O=C(N/N=C/c1ccc([N+](=O)[O-])o1)c1cc2c(ccc3ccccc32)o1	none
COCCNC(=O)C1(C)CCN(C(=O)/C=C/c2ccccc2)C1 (stereo not drawn)	none (no result: GRIN3A LBD mod, Arrestin-AP2 inh)
O=c1ccn([C@@H]2O[C@H](CNCc3ccc(-c4cc(C(F)(F)F)ccc4Cl)o3)[C@@H](O)[C@H]2O)c(=O)[nH]1	GRIN3A LBD mod 16.8
COc1ccc(C(=O)C(C)OC(=O)c2cccc(S(=O)(=O)Nc3cc(Cl)c(OC)cc3OC)c2)cc1 (stereo not drawn)	FAS-TE inh 57
Cc1cc(C)nc(SCc2nnc(SCC(=O)Nc3ccc(C)c(C)c3)n2Cc2ccco2)n1	none
COc1ccc(-c2cc3nc(-c4ccccc4)cc(N4CCN(C(C)=O)CC4)n3n2)cc1	Cardio protect 80 (no result: GRIN3A LBD mod, Arrestin-AP2 inh)
CC(C)C(=O)Nc1ccc(C(=O)NN2C(=O)c3ccccc3C2=O)cc1	GRIN3A LBD mod 13
C=CCNC(=S)Nc1ccc(Br)cc1F	none
CCOc1ccccc1C(=O)NCC(=O)NNC(=O)c1cccs1	none
CCOC(=O)c1c(C)[nH]c(C(=O)CN2C(=O)NC(C)(C)C2=O)c1C	none
COc1cccc(NC(=O)CN(C)C(=O)CCCc2nc3ccccc3c(=O)[nH]2)c1	Cardio protect 64
CN(C)CCN(Cc1ccco1)S(=O)(=O)c1ccc(-c2ccc(=O)[nH]n2)s1	GRIN3A LBD mod 13.7
CCOCCCNC(=O)/C(C#N)=C/c1ccc(-c2ccc(S(=O)(=O)N3CCOCC3)cc2)o1	none
O=C(N/N=C/c1ccc(O)cc1O)C(=O)N/N=C/c1ccc(O)cc1O	GRIN3A LBD mod 36.2
Cc1ccc2ccc(C(Nc3cccc(C(F)(F)F)c3)c3cccnc3)c(O)c2n1 (stereo not drawn)	Cardio protect 83.6
CCOc1ccc(OCc2ccc(C(=O)Nc3cccnc3)cc2)cc1	none
CCCc1ccc(-c2cc(NC(=O)CSc3n[nH]c(N)n3)n(-c3ccccc3)n2)cc1	GRIN3A LBD mod 18.1
COc1ccccc1NS(=O)(=O)c1cccc(NC(=O)Nc2ccccc2)c1	GRIN3A LBD mod 22
COc1cccc(-c2nc3ccc(C(=O)NC(C)Cc4cccnc4)cc3o2)c1 (stereo not drawn)	none
N#Cc1cc(C(=O)c2cc(Cl)ccc2O)cn(CC2CCCO2)c1=O (stereo not drawn)	none
O=C(Nc1cccc(-c2csc(-c3ccccc3)n2)c1)c1cccs1	GRIN3A LBD mod 24

High-throughput results (PubChem BioAssay)
